Sampled rows, rich in hits. Any-hit rate of the full collection: about 4.3%.
APP 5'UTR act = activates APP 5'UTR luciferase reporter; SH-SY5Y APP 5'UTR luciferase reporter, luminescence; zero percent = DMSO vehicle wells; activation, % at 2 µM; 190,000 compounds, 1% hits; AID 1276;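 active = activation above a set limit, based on mean plus 3 SD of controls, cut at about 140% in these data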
STAT1 activator = activators of IFN-gamma induced STAT1 signaling. NIH 3T3 STAT1-luciferase reporter, luminescence; 100% = IFN-gamma alone, no compound. activation (% of control), % at 5.5 µM. 200,000 compounds, 2.6% hits;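 active = activation above the screen-wide mean activation plus 3 SD, cut at about 130% in these data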;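 also: raw ratio to IFN-gamma control signal so 100% means no change and 0% no light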
FLuc stim CS = affects firefly luciferase, flagging false hits in luciferase stimulation screens; P08659; ATPlite luciferase biochemical, luminescence, 10 min; 0 = ATP-free wells, 1 = DMSO control; activation factor at 10 µM; 200,000 tested, under 10 active;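 active = luciferase activation factor, scaled between plate controls, of at least 2 with compound at 10 µM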
Target sequence (P08659 whole entry, looked up): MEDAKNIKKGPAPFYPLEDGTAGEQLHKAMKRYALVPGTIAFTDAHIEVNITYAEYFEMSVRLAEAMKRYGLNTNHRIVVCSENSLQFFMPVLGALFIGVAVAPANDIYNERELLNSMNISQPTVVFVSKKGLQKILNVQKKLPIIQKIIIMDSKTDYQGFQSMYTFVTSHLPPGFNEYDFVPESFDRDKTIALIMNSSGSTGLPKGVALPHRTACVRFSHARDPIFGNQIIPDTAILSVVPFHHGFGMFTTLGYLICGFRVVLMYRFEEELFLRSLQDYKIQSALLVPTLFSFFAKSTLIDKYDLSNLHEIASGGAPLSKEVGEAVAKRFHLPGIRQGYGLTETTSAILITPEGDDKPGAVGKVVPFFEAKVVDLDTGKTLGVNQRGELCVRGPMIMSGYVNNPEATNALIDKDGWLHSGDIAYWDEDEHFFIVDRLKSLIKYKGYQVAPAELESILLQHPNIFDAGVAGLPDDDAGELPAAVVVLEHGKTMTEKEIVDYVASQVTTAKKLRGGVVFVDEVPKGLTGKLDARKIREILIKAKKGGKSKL
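Material: luciferase plus luciferin reagent, cell-free. Medium: PBS buffer for ATP. Also added: ATP substrate, dispensed from a 10.24 µM working solution in PBS. Doses: test compounds dosed from 2 mM stocks in 100% DMSO. Incubation: 10 min post-reagent at room temperature. Technique: light output (luminescence). Read-out basis: luminescence gain marking luciferase activators.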
NF-kB expr up = raises NF-kB expression in human neuronal cells | NF-kB reporter expression; hits give high values | fold change at 12.5 µM | 190,000 compounds, 1.6% hits | AID 1239; in the data active = fold change above about 3.3
FLuc inhib CS = inhibits firefly luciferase, flagging false hits in luciferase inhibition screens. P08659. ATPLite firefly luciferase biochemical luminescence, 10 min. inhibition, % at 10 µM. 200,000 compounds, 1.5% hits;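 active = inhibition above about 50% when tested at 10 µM, limit read from the data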
The depositor's hits bear a star; . = no result given.

SMILES	APP 5'UTR act	STAT1 activator	FLuc stim CS	NF-kB expr up	FLuc inhib CS
S=C(N=Nc1ccccc1)NNc1ccccc1	92.8	126.1	0.9	3.73*	12.1
COCc1c(Br)c(C)nc(OCC(=O)N/N=C/c2cc(C)n(-c3ccc([N+](=O)[O-])cc3)c2C)c1C#N	-14.8	99.5	1.1	0.61	-10.9
O=C(N/N=C/c1ccc(C(F)(F)F)cc1)c1ccc(O)cc1	32.7	112.4	0.5	1.82	52.9*
O=C(COc1ccc2c(c1)CCC2)N1CCc2ccccc21	92.7	133.6*	0.6	2.74	42.0
Cc1cc(OCC(=O)N(C)C2CCCCC2)ccc1Cl	142.1*	121.6	0.8	.	17.7
CN(C(=O)CSc1nnc(Nc2ccccc2)s1)c1c(N)n(Cc2ccccc2)c(=O)[nH]c1=O	2.0	100.9	1	1.42	-3.8
O=c1oc2cc(Cl)ccc2n1CSc1nc2ccccc2s1	-0.2	119.2	0.9	8.64*	10.1
CC(C)(C)NC(=O)C(c1ccc(F)cc1)N(Cc1ccccc1Cl)C(=O)c1ccn[nH]1 (stereo unspecified)	-1.0	102.4	1	0.9	-2.9
Clc1ccc(-c2nc3ccncc3[nH]2)cc1	16.4	141.0*	0.3	1.32	73.1*
O=C(Nc1cccc(S(=O)(=O)NC2=NCCC2)c1)C1CC(=O)N(c2ccc3c(c2)OCCO3)C1 (stereo unspecified)	-9.8	114.7	1	0.9	-1.3
O=C(Nc1ccccc1)c1ccc(NCCc2ccccc2)c([N+](=O)[O-])c1	37.3	98.5	1.1	1.35	-5.3
CC(C)CC1NC(=O)N(CC(=O)NC2CCCc3ccccc32)C1=O (stereo unspecified)	19.7	102.1	1.1	0.96	-5.3
COc1ccc(C2=NO[C@@H]3[C@@H]4C[C@@H]([C@H]5C(=O)N(c6ccc7c(c6)OCO7)C(=O)[C@@H]45)[C@H]23)cc1OC	1.6	93.3	1.1	0.55	-8.5
COc1ccc(Oc2cnn(-c3ccccc3)c(=O)c2Br)cc1	11.1	110.1	1.1	1.28	-5.7
Cc1ccc(-c2nc3nc4ccccc4nc3n2Cc2ccco2)cc1	181.2*	124.0	0.9	2.65	8.9
CCc1ccc(CC2S/C(=C(\C#N)C(C)=O)NC2=O)cc1 (stereo unspecified)	-6.1	98.8	0.9	1.16	7.4
COc1ccc2nc(/N=C(\N)NC(=O)N3c4ccccc4Sc4ccccc43)nc(C)c2c1	2.3	109.0	1	0.6	-2.2
Cc1nc(N/N=C/c2ccccn2)sc1C	-5.2	29.5	0.1	1.06	93.7*
CCN(CC)CCC(C)OC(c1ccccc1)c1ccccc1 (stereo unspecified)	3.5	98.2	1	1.22	-4.1
O=C(/C=C/c1ccccc1Cl)Nc1ccc2c(c1)C(=O)NC2=O	-1.7	99.4	1	0.99	2.2
CCc1nnc(NC(=O)c2c(OC)cccc2OC)s1	-9.6	104.0	1	1.6	-0.6
Cc1cc(C(=O)CSc2nnc(N)s2)c(C)n1Cc1cccs1	136.5*	111.0	0.1	2.69	91.1*
CC(=O)Nc1cccc(-c2nnc(-c3ccccc3)o2)c1	81.9	129.6*	0.9	2.19	11.5
O=C(CN1C(=O)NC2(CCSC2)C1=O)NCc1ccccc1 (stereo unspecified)	-12.7	100.9	1	0.9	-1.6
COc1ccc(C(=O)CSc2ccc(-c3ccccc3)nn2)cc1	8.0	100.1	1	1.34	1.9
SMILES	APP 5'UTR act	STAT1 activator	FLuc stim CS	NF-kB expr up	FLuc inhib CS
CN(C)/C=C1\Oc2ccc3ccccc3c2C1=O	86.3	135.4*	0.9	3.73*	8.4
Cc1nn(-c2ccc(Cl)c(Cl)c2)c(=O)c2ccccc12	-15.2	102.6	1	1.61	0.7
Cc1ccc(C)c(S(=O)(=O)N2CCN(CC(=O)NC(=O)NCc3ccco3)CC2)c1	10.6	89.4	1.1	1.03	-6.7
Clc1ccc(/C=N/Nc2nc(Cl)nc3ccccc23)cc1	28.3	133.0*	0.7	1.64	32.4
O=C(NC(=S)Nc1ccc(N2CCOCC2)cc1)c1ccc2c(c1)OCCO2	15.7	108.5	1	0.76	-3.6
Cn1c(NC(=O)/C=C\c2ccccc2)cc(=O)n(C)c1=O	50.9	124.3	0.9	1.93	13.5
COc1ccc2nc(/N=C(\N)NC(=O)C(C)(C)C)nc(C)c2c1	16.1	129.3*	1	0.7	-1.1
CCc1ccc(Nc2nnc(SCC(=O)Nc3cccnc3Cl)s2)cc1	-26.4	92.7	0.5	0.93	47.9
CCOC(=O)c1cccc(COC(=O)c2cccc(-c3nnc(-c4ccccc4)o3)c2)c1	66.2	130.8*	1	1.98	-3.5
COc1ccc(C(=O)NCCSc2ccccc2)cc1OC	46.2	134.1*	1	2.05	-4.9
Fc1ccc(OCc2nc3ccccc3s2)cc1	269.2*	136.3*	0.4	5.15*	64.0*
COc1cc(CNC2CCCC2)cc(Cl)c1OCc1ccccc1F	9.4	102.1	1	0.81	-1.8
CCOC(=O)c1c(C)[nH]c(C(=O)NNC(=O)c2ccccc2)c1C	164.4*	145.8*	0.6	3.42*	35.2
S=C(Nc1ccc2c(c1)OCO2)N1CCN(Cc2ccco2)CC1	9.6	92.4	0.1	1.25	91.9*
O=C(c1ccc(-c2ccc(Cl)cc2Cl)o1)N1CCOCC1	80.5	137.8*	0.5	3.05	51.3*
CCCNC(=O)COC(=O)c1cc2c(=O)n3ccccc3nc2s1	17.9	106.3	1	1.24	2.9
Cc1c(NC(=S)NC(=O)c2sc3ccccc3c2Cl)cccc1C(=O)O	186.2*	120.9	0.7	3	31.0
CC(C)(C)n1ncc2c(=O)n(CC(=O)NCc3ccccc3)cnc21	167.9*	149.0*	0.7	3.01	33.8
CCc1ccccc1NC(=O)c1cc(=O)c2ccccc2o1	13.2	108.1	1	1.21	-4.1
O=C(/C=C/c1ccccc1)Nc1ccc2c(c1)C(=O)NC2=O	8.2	128.9*	0.9	1.49	12.4
COc1ccc(/C=C/C(=O)Oc2cccc(/C=N/NC(=O)c3cccc(F)c3)c2)cc1	33.1	117.4	1	2.73	-2.4
C/C(=N\OC(=O)c1ccccc1)c1cc(-c2ccc(Cl)cc2)no1	25.9	101.5	1	1.83	-4.8
CCn1c(P(C)(=O)O)nc2cc(NC(=O)c3ccccc3Cl)ccc21	4.2	106.1	1.1	1.1	-6.6
Cc1ccc(NC(=O)CCSc2ccccn2)cc1	80.8	142.0*	0.9	3	9.5
O=C(c1ccc(-c2ccc([N+](=O)[O-])cc2)o1)N1CCCCC1	180.0*	128.3	0.8	4.78*	24.0
SMILES	APP 5'UTR act	STAT1 activator	FLuc stim CS	NF-kB expr up	FLuc inhib CS
CCOc1ccc(CO/N=C/c2c(C)[nH]c(=O)[nH]c2=O)cc1	18.5	99.8	1.1	1.01	-8.0
CC1CCCN(C(c2cccs2)c2nnnn2Cc2ccccc2)C1 (stereo unspecified)	-6.9	98.2	1	1.01	-1.1
C=CCn1c(=O)c(C(=O)Nc2ccccc2C(=O)OCC)c(O)c2ccccc21	-0.6	105.1	1	1.71	-2.1
Cc1ccccc1CN(C)C(C)C(=O)Nc1ccccc1F (stereo unspecified)	-4.4	94.4	1	1.36	-4.2
Cc1ccc(OCC(=O)O/N=C(\N)c2ccccn2)cc1	101.4	143.9*	0.8	2.51	15.6
CCCCn1nnnc1SCC(=O)NCc1ccco1	.	101.4	1.1	1.36	-5.2
Cn1c(O)c(C2=c3ccccc3=NC2=O)sc1=Nc1ccc(Cl)cc1	21.4	99.6	1	5.15*	4.6

Screening results: PubChem BioAssay, several laboratories
